Data reported in ChEMBL document CHEMBL4033796, “4-Amino-7,8-dihydro-1,6-naphthyridin-5(6 H)-ones as Inhaled Phosphodiesterase Type 4 (PDE4) Inhibitors: Structural Biology and Structure-Activity Relationships” (J Med Chem, 2018).
≈ marks a conversion by molar mass, not a printed value. Calls of active or inactive are those of the source. The rule behind the calls is not given here.

How the values were obtained:
[1] = biological target: 3',5'-cyclic-AMP phosphodiesterase 4B (Homo sapiens, UniProt Q07343); assay: Inhibition of recombinant human PDE4B1 using [3H]-cAMP as substrate […] measured after 60 mins by scintillation proximity assay
In short: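 Compounds ranged from 10 μM to 10 pM. The reaction was started with PDE4 enzyme and run 60 min at room temperature with agitation (about 10−20% conversion), then stopped with SPA beads. [3H]-AMP was counted by scintillation.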

[2] = Inhibition of PDE4 in human whole blood PBMC assessed as reduction in LPS-induced TNFalpha production after 24 hrs by ELISA
In short: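 Heparinized whole blood from healthy donors was preincubated with LPS (1 μg/mL final) at 37 °C for 10 min. It was then added to compounds in DMSO and incubated 24 h at 37 °C with agitation, then centrifuged. Serum TNF-α was measured by sandwich ELISA with TMB read-out at 450 nm. Experiments were done 2−3 times and duplicates were averaged.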

[3] = Thermodynamic solubility of the compound at 22 degC; type: physicochemical; settings: read-out: Therm_solubility
Rattus norvegicus [4] = assay: (§1) Antiinflammatory activity in Sprague-Dawley rat LPS-induced neutrophilia model assessed as inhibition of LPS-induced increase in netrophils in bronchoalveolar lavage at 1000 ug/kg, it administered single dose as microspray dosed 1 hr prior to nebulized LPS challenge measured after 4 hrs by flow cytometric analysis; type: functional
In short: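 Compound was suspended in PBS with 0.2% Tween 80, homogenized, and lower doses were made by 1:10 dilution. Rats (male Sprague-Dawley, 230−280 g, fasted, isoflurane) received 0.2 mL intratracheally by microsprayer, about 1 cm above the carina. Nebulized LPS challenge (30 mL over 40 min) followed 1 h later. BAL neutrophils were counted by flow cytometry 4 h after challenge.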

Rattus norvegicus [5] = organism: Rattus norvegicus; settings: Sprague-Dawley, 2000 ug/kg
Rattus norvegicus [6] = organism: Rattus norvegicus; settings: Sprague-Dawley, 2000 ug/kg; remark: listed apart in the source
[7] = Thermodynamic solubility of the compound at 37 degC
[8] = Half life in Sprague-Dawley rat at 500 ug/kg, iv; type: ADME; settings: in vivo, 0.5 mg/kg
[9] = Volume of distribution at steady state in Sprague-Dawley rat at 500 ug/kg, iv; type: ADME; settings: in vivo, 0.5 mg/kg, read-out: Vdss
[10] = AUC in Sprague-Dawley rat at 500 ug/kg, iv; type: ADME; settings: in vivo, 0.5 mg/kg
Rattus norvegicus [11] = assay: Pro-inflammatory activity in Sprague-Dawley rat assessed as increase in neutrophils in bronchoalveolar lavage at 3000 ug/kg, it administered as single dose via dry powder insufflator after 18 hrs post dose by flow cytometric analysis relative to basal level; type: ADME; settings: in vivo, inhaled_or_intranasal, 3 mg/kg
In short: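 Fasted male Sprague-Dawley rats (230−280 g) under isoflurane received 5 mg […] co-mixed with lactose, delivered intratracheally by DP-4 insufflator with 5 mL air. 18 h later, LPS (1:100 dilution of 10 mg/mL in PBS; 30 mL) was nebulized in chambers over 40 min. BAL was taken 4 h later and neutrophils were counted by flow cytometry. Lactose-only control.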

Lung [12] = assay: Drug level in Sprague-Dawley rat lung at 1000 ug/kg, it administered as dry powder measured up to 6 hrs post dose; type: ADME, tissue-based; settings: in vivo, inhaled_or_intranasal, 1 mg/kg
In short: (§2)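 Dry powder (5% w/w with lactose) was given intratracheally to rats. Compound was recovered from lung biopsies at times over a 24 h period and expressed as percentage of the total administered dose.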

[13] = Plasma concentration in Sprague-Dawley rat at 1000 ug/kg, it measured up to 1 hr post dose; type: ADME, cell-free; settings: inhaled or intranasal, 1 mg/kg
Lung [14] = assay: Drug level in Sprague-Dawley rat lung at 1000 ug/kg, it administered as dry powder measured at 6 hrs post dose; type: ADME, tissue-based; settings: in vivo, inhaled_or_intranasal, 1 mg/kg; in short: as §2
[15] = Apparent permeability of the compound by PAMPA assay; type: physicochemical
[16] = Cmax in Sprague-Dawley rat at 500 ug/kg, iv; type: ADME; design: dose 500 ug/kg, route intravenous; settings: in vivo, 0.5 mg/kg
Mustela putorius furo [17] = assay: Toxicity in it dosed ferret assessed as emesis administered as dry powder co-mixtured with lactose after 1 hr post dose; type: organism-based; settings: in vivo, inhaled_or_intranasal
Rattus norvegicus [18] = assay: as §1, with “at 100 to 3000” for “at 1000”, “administered as” for “administered”, “dose via dry powder insufflator” for “dose as microspray”, “1 to 18 hrs” for “1 hr”; type: functional
In short: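 Male Sprague-Dawley rats (230−280 g, fasted) were anaesthetized with isoflurane. Micronized compound co-mixed with lactose (5 mg of mix) was insufflated intratracheally through a cannula with 5 mL air. One or 18 h later, LPS solution (30 mL) was nebulized into a chamber over 40 min. After 4 h, BAL was done with 2 × 2 mL PBS and neutrophils were counted by flow cytometry. Controls were lactose alone and fluticasone (10% in lactose).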

Lung [19] = assay: Drug level in Sprague-Dawley rat lung at 1000 ug/kg, it administered as dry powder measured over 24 hrs post dose; type: ADME, tissue-based; settings: in vivo, inhaled_or_intranasal, 1 mg/kg; in short: as §2
Rattus norvegicus [20] = assay: Pro-inflammatory activity in Sprague-Dawley rat assessed as increase in neutrophils in bronchoalveolar lavage at 1000 ug/kg, it administered as single dose via dry powder insufflator after 18 hrs post dose by flow cytometric analysis relative to basal level; type: ADME; settings: in vivo, inhaled_or_intranasal, 1 mg/kg
Lung [21] = assay: Drug level in Sprague-Dawley rat lung at 1000 ug/kg, it administered as dry powder measured up to 18 hrs post dose; type: ADME, tissue-based; settings: in vivo, inhaled_or_intranasal, 1 mg/kg; in short: as §2
[22] = Clearance in Sprague-Dawley rat at 500 ug/kg, iv; type: ADME; settings: in vivo, 0.5 mg/kg
Mustela putorius furo [23] = assay: Toxicity in ferret assessed as emesis at 30 ug/kg, it administered as dry powder co-mixtured with lactose after 1 hr post dose; settings: in vivo, inhaled_or_intranasal, 0.03 mg/kg

Sequence of 3',5'-cyclic-AMP phosphodiesterase 4B (Q07343 whole entry): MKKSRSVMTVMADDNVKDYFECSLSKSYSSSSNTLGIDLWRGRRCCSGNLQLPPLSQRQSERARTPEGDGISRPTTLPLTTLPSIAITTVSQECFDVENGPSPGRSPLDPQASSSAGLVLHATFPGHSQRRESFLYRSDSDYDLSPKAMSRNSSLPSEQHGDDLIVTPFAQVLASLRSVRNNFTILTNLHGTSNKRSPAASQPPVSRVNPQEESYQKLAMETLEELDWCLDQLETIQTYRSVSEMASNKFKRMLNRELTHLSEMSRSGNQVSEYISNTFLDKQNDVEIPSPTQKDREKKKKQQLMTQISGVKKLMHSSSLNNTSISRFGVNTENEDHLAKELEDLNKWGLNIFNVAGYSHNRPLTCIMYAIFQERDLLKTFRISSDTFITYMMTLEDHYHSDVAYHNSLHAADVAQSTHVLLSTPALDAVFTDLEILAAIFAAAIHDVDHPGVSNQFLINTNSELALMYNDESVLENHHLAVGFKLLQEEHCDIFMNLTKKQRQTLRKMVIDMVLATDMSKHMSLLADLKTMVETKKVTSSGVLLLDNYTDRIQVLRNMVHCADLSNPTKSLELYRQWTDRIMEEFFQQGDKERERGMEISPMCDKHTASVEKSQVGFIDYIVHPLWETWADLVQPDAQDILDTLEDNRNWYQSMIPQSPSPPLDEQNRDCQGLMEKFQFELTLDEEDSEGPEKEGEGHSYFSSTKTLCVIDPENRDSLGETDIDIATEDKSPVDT

Structure (SMILES)	IC50 [1] [nM]	IC50 [2] [nM]	other results
COc1cccc(Nc2cc(-c3cccc(-c4cccc(C(N)=O)c4)c3)nc3c2C(=O)NCC3)c1	0.28	2.3	
COc1cccc(Nc2cc(-c3cccc(OC)c3)nc3c2/C(=N/C#N)NCC3)c1	13		
O=C1NCCc2nc(-c3ccccc3)cc(NCc3ccncc3)c21	25		
O=C(Nc1c(Cl)cncc1Cl)c1ccc(OC(F)F)c(OCC2CC2)c1 [ROFLUMILAST]		4	solubility thermodynamic [3]: 0.52 µg/mL (≈ 1.29 µM); inhibition in vivo at 1 mg/kg (Rattus norvegicus [4]): 80%; inhibition (Rattus norvegicus [5]): inactive; inhibition (Rattus norvegicus [6]): Active
O=C1NCCc2nc(-c3ccccc3)cc(Nc3cccc4c3ccc[n+]4[O-])c21	0.43	0.47	
CN(C)CCCNC(=O)c1cccc(-c2cccc(-c3cc(Nc4cccc5ncccc45)c4c(n3)CCNC4=O)c2)c1	0.11	0.36	
COc1cccc(Nc2cc(-c3ccccc3OC)nc3c2C(=O)NCC3)c1	32		
O=C(NC1CC1)c1cccc(-c2cccc(-c3cc(Nc4cccc5ncccc45)c4c(n3)CCNC4=O)c2)c1	0.17	0.12	solubility thermodynamic [7]: 4 µg/mL (≈ 7.61 µM); half-life [8]: 54 min; Vd [9]: 3.9 L/kg; AUC [10]: 108 ng·h/mL; fold change (FC) (Rattus norvegicus [11]): 1.3; Drug uptake (Lung [12]): 36%; concentration at 1 h [13]: < 5 ng/mL; Drug uptake (Lung [14]): 20%; Papp [15]: 0.15 ×10⁻⁶ cm/s; inhibition in vivo at 1 mg/kg (Rattus norvegicus [4]): 58%; Cmax [16]: 118 ng/mL; Activity (Mustela putorius furo [17]): Dose-dependent effect; Imax (Rattus norvegicus [18]): 35%; Drug uptake (Lung [19]): 15%; fold change (FC) (Rattus norvegicus [20]): 0.7; Drug uptake (Lung [21]): 18%; clearance [22]: 79 mL/min/kg; Activity (Mustela putorius furo [23]): Non-Toxic
COc1cccc(Nc2cc(-c3cccc(-c4cccc(O)c4)c3)nc3c2C(=O)NCC3)c1	1.8	4.2	
O=C1NCCc2nc(-c3ccc(F)c(F)c3)cc(Nc3cccc4ncccc34)c21	0.75	1.5	
COc1cccc(Nc2cc(-c3ccncc3)nc3c2C(=O)NCC3)c1	3.6	6.5	
NC(=O)c1cccc(Nc2cc(-c3ccccc3)nc3c2C(=O)NCC3)c1	12		
COc1cccc(Nc2cc(-c3ccccc3)ncc2C(N)=O)c1	240		
COc1cccc(Nc2cc(-c3cccc(-c4cc(C(=O)O)ccc4O)c3)nc3c2C(=O)NCC3)c1	9.6	140	
O=C1NCCc2nc(-c3cccc(-c4cccc(O)c4)c3)cc(Nc3cccc4ncccc34)c21	0.89	0.5	
COc1cccc(Nc2cc(C3CC3)nc3c2C(=O)NCC3)c1	8.5		
COc1cccc(Nc2cc(-c3ccccc3)nc3c2C(=O)NCC3)c1	1.6	5.4	Papp [15]: 2 ×10⁻⁶ cm/s
N#Cc1cccc(Nc2cc(-c3ccccc3)nc3c2C(=O)NCC3)c1	3.3	13	
COc1cccc(Nc2cc(-c3cccc(-c4ccc(C(=O)O)cc4)c3)nc3c2C(=O)NCC3)c1	0.35	5.7	Papp [15]: 3.5 ×10⁻⁶ cm/s

Structure (SMILES)	IC50 [1] [nM]	IC50 [2] [nM]	other results
COc1cccc(Nc2cc(-c3cccc(-c4cccc(C(=O)NCCN(C)C)c4)c3)nc3c2C(=O)NCC3)c1	0.23	2.8	
COc1cccc(Nc2cc(-c3cc[n+]([O-])cc3)nc3c2C(=O)NCC3)c1	51		
O=C1NCCc2nc(-c3ccccc3)cc(Nc3ccc(C[C@@H](O)CO)cc3)c21	8.7	0.49	
O=C1NCCc2nc(-c3ccccc3)cc(Nc3cccc4ncccc34)c21	0.96	0.92	
COc1cccc(Nc2cc(-c3cccc(OC)c3)nc3c2/C(=N/O)NCC3)c1	2000		
N#C/N=C1\NCCc2nc(-c3ccc(F)c(F)c3)cc(Nc3cccc4ncccc34)c21	0.89	17	
COc1cccc(Nc2cc(-c3cccc(Sc4cccc(OC)c4)c3)nc3c2C(=O)NCC3)c1	1.6	3.4	
NC(=O)c1ccc(Nc2cc(-c3ccccc3)nc3c2C(=O)NCC3)cc1	1.5	4.2	
Cc1ccncc1Nc1cc(-c2ccccc2)nc2c1C(=O)NCC2	42		
CCOC(=O)c1ccc(-c2cccc(-c3cc(Nc4cccc5ncccc45)c4c(n3)CCNC4=O)c2)cc1	1.2	0.66	
CNC(=O)c1cnc(-c2ccccc2)cc1Nc1cccc2ncccc12	5800		
O=C(O)c1ccc(-c2cccc(-c3cc(Nc4cccc5ncccc45)c4c(n3)CCNC4=O)c2)cc1	0.11	0.52	
O=C1NCCc2nc(-c3ccccc3)cc(Nc3cccc4ccccc34)c21	11		
COc1cc(Nc2cc(-c3ccccc3)nc3c2C(=O)NCC3)cc(OC)c1	27		
CCOC(=O)c1ccc(-c2cccc(-c3cc(Nc4cccc(OC)c4)c4c(n3)CCNC4=O)c2)cc1	7.2	1.2	
Nc1cc(-c2ccccc2)nc2c1C(=O)NCC2	2400		
COc1cccc(Nc2nc(-c3ccccc3)nc3c2C(=O)NCC3)c1	52	40	
COc1cc(Nc2cc(-c3ccccc3)nc3c2C(=O)NCC3)ccc1C(=O)O	2.3	9.9	
O=C1NCCc2nc(-c3ccccc3)cc(Nc3n[nH]c4ncccc34)c21	5.6	3	

The remaining compounds from weak to strong by IC50 [1], led by results:

IC50 [1] [nM]	IC50 [2] [nM]	Structure (SMILES)	other results
640		COc1cccc(Nc2cc(-c3ccccc3)nc3c2C(=O)NCC3C)c1 (stereo not given)	
120	270	COc1cccc(Nc2cc(-c3ccccc3)nc3c2C(=O)NC(C)C3)c1 (stereo not given)	
56		O=C1NCCc2nc(-c3ccccc3)cc(Nc3nn(-c4ccccc4)c4ncccc34)c21	
35		NC(=O)c1cnc(-c2ccccc2)cc1Nc1cccc2ncccc12	
24		O=C1NCCc2nc(-c3ccccc3)cc(Nc3cccc(CO)c3)c21	
14		O=C1NCCc2nc(-c3ccccc3)cc(Nc3cccc4cnccc34)c21	
12		O=C1NCCc2nc(-c3ccccc3)cc(Nc3ccc(CCO)cc3)c21	
12		O=C1NCCc2nc(-c3ccccc3)cc(NCCc3ccncc3)c21	
11		Cn1nc(Nc2cc(-c3ccccc3)nc3c2C(=O)NCC3)c2cccnc21	
8.4		COc1cccc(Nc2cc(-c3cccc(OC)c3)nc3c2C(=O)NCC3)c1	
8.2		COc1cccc(Nc2cc(-c3cccc(Br)c3)nc3c2C(=O)NCC3)c1	
5.6	4.2	COC(=O)c1ccc(O)c(-c2cccc(-c3cc(Nc4cccc(OC)c4)c4c(n3)CCNC4=O)c2)c1	
2.3	4.8	O=C1NCCc2nc(-c3ccccc3)cc(Nc3ccc4ncccc4c3)c21	
2.1	0.43	COc1cccc(Nc2cc(-c3cccc(-c4cccc(C(=O)NC5CC5)c4)c3)nc3c2C(=O)NCC3)c1	
0.32	1.1	O=C(NC1CC1)c1cccc(-c2cccc(-c3cc(Nc4cncc5ccccc45)c4c(n3)CCNC4=O)c2)c1	
0.27	0.46	O=C(NC1CC1)c1cccc(-c2cccc(-c3cc(Nc4ccnc5ccccc45)c4c(n3)CCNC4=O)c2)c1	
0.045	0.075	O=C(NC1CC1)c1cccc(-c2cccc(-c3cc(Nc4cccc5c4ccc[n+]5[O-])c4c(n3)CCNC4=O)c2)c1	
